Experimental data as given in ChEMBL document CHEMBL1156148, “Isolation, structure and biological activities of platencin A(2)-A(4) from Streptomyces platensis” (Bioorg Med Chem, 2010).
Converted amounts (≈) assume the structure as drawn.

How the values were obtained:
Escherichia coli [1] = test: Antibacterial activity against wild type Escherichia coli MB2884 after 20 hrs by NCCLS method; format: functional; conditions: MB2884, 20 h
Summary of the method: (§1)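 Twofold serial broth dilution in cation-adjusted Mueller Hinton broth per NCCLS guidelines. Inoculum 10^5 CFU/mL, incubated at 37 °C for 20 h with compound in growth medium. MIC taken as the lowest concentration preventing visible growth.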

Escherichia coli [2] = test: Antibacterial activity against envelope disrupted Escherichia coli MB5746 after 20 hrs by NCCLS method; format: functional; conditions: MB5746, 20 h; summary of the method: as §1
Enterococcus faecalis = test: Antibacterial activity against Enterococcus faecalis CL8516 after 20 hrs by NCCLS method; format: functional; conditions: CL8516, 20 h; summary of the method: as §1
Haemophilus influenzae = test: Antibacterial activity against Haemophilus influenzae MSD2261 after 20 hrs by NCCLS method; format: functional; conditions: MSD2261, 20 h; summary of the method: as §1
[3] = Inhibition of Staphylococcus aureus FAS2 assessed as 2-[14C]malonyl-CoA incorporation after 90 mins by scintillation counting
Summary of the method: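 Partially purified S. aureus fatty-acid synthesis enzyme mix (1.26 µg) preincubated 20 min at room temperature with serially diluted compound. Buffer: 100 mM sodium phosphate pH 7.0, EDTA, NADPH, NADH, DTT, β-mercaptoethanol, 20 µM octanoyl-CoA (or lauroyl-CoA), 4% DMSO, 5 µM ACP. Started with 4 µM final [2-14C]malonyl-CoA, run 90 min at 37 °C, stopped with perchloric acid, and counted by scintillation on phospholipid-coated flash plates.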

Bacillus subtilis = test: Antibacterial activity against Bacillus subtilis MB964 after 20 hrs by NCCLS method; format: functional; conditions: MB964, 20 h; summary of the method: as §1
HeLa = test: Cytotoxicity against human HeLa cells by MTT assay; format: functional, cell-based
Staphylococcus aureus [4] = test: Antibacterial activity against Staphylococcus aureus Lin after 20 hrs by NCCLS method in presence of 50 % serum; format: functional
Candida albicans = test: Antifungal activity against Candida albicans after 20 hrs by NCCLS method; format: functional; summary of the method: as §1
Staphylococcus aureus [5] = test: Antibacterial activity against Staphylococcus aureus Smith after 20 hrs by NCCLS method; format: functional; summary of the method: as §1
Staphylococcus aureus [6] = test: Antibacterial activity against Staphylococcus aureus expressing FabF antisense plasmid S1-1941 assessed as minimum concentration required to produce differential zone of clearance after 18 hrs by antisense two-plate differential sensitivity cellular assay relative to control; format: functional
Summary of the method: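 S. aureus RN450 carrying the fabF antisense plasmid S1–1941, plus a vector-only control strain, grown 18–20 h at 37 °C in LB with 34 µg/mL chloramphenicol. Seeded at 1:1000 of OD 3.0 into LB agar with 0.2% glucose and 15 µg/mL chloramphenicol; antisense plates also got 50 mM xylose. Samples added to agar wells, incubated 18 h at 37 °C, and zones measured. MDC was found by twofold serial dilution.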

SMILES	MIC (Escherichia coli [1])	MIC (Escherichia coli [2])	MIC (Enterococcus faecalis)	MIC (Haemophilus influenzae)	IC50 [3]	MIC (Bacillus subtilis)	IC50 (HeLa)	MIC (Staphylococcus aureus [4])	MIC (Candida albicans)	MIC (Staphylococcus aureus [5])	Activity (Staphylococcus aureus [6])
C=C1C[C@@]23C=CC(=O)[C@@](C)(CCC(=O)Nc4c(O)ccc(C(=O)O)c4O)[C@@H]2C[C@@H]1CC3 [PLATENCIN]	> 64 µg/mL	2 µg/mL (≈ 4.7 µM)	2 µg/mL (≈ 4.7 µM)	64 µg/mL (≈ 150 µM)	12 µg/mL (≈ 28.2 µM)	1 µg/mL (≈ 2.35 µM)	86 µM	8 µg/mL	> 64 µg/mL	0.5 µg/mL (≈ 1.18 µM)	0.2 µg/mL
C=C1[C@H]2CC[C@@]3(C=CC(=O)[C@@](C)(CCC(=O)Nc4c(O)ccc(C(=O)O)c4O)[C@@H]3C2)[C@H]1O [PLATENCIN A3]	> 64 µg/mL	16 µg/mL (≈ 36.2 µM)	64 µg/mL (≈ 145 µM)	64 µg/mL (≈ 145 µM)	7.1 µg/mL (≈ 16.1 µM)	64 µg/mL (≈ 145 µM)	> 100 µM	> 64 µg/mL	> 64 µg/mL	16 µg/mL (≈ 36.2 µM)	20 µg/mL
C[C@@]1(O)C[C@@]23C=CC(=O)[C@@](C)(CCC(=O)Nc4c(O)ccc(C(=O)O)c4O)[C@@H]2C[C@@H]1CC3 [PLATENCIN A4]	> 64 µg/mL	32 µg/mL (≈ 72.2 µM)	> 64 µg/mL	> 64 µg/mL	25.1 µg/mL (≈ 56.6 µM)	> 64 µg/mL	> 100 µM	> 64 µg/mL	> 64 µg/mL	> 64 µg/mL	100 µg/mL
